Data as given in PubChem BioAssay AID504425 (Johns Hopkins Ion Channel Center, 2011).
Active and inactive are the calls of the source.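 The calls were made as follows: active = compound that lowers Cav3.3 T-type calcium current at some tested dose and yields a usable dose response curve; inactive = the rest.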

Molecular target: Voltage-dependent T-type calcium channel subunit alpha-1I (Homo sapiens) (UniProt Q9P0X4)
Test: inhibitors of CACNA1I calcium current – automated patch clamp, HEK293 cells, selectivity assay for Cav3.2 inhibitor project, dose response (AID 504425)
Details: HEK293 Cav3.3, automated patch clamp current; for current change, negative = inhibition: at 30 µM (top of the series)
In short: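 Material: Cav3.3-expressing stable HEK293 cell line; Probe or stimulus: voltage step, -100 mV to -30 mV, 1 s; Times: 3 min compound exposure between pre- and post-compound recordings; Detection: automated perforated patch clamp current recording.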

Chain of Voltage-dependent T-type calcium channel subunit alpha-1I (Homo sapiens) (Q9P0X4 whole entry, looked up): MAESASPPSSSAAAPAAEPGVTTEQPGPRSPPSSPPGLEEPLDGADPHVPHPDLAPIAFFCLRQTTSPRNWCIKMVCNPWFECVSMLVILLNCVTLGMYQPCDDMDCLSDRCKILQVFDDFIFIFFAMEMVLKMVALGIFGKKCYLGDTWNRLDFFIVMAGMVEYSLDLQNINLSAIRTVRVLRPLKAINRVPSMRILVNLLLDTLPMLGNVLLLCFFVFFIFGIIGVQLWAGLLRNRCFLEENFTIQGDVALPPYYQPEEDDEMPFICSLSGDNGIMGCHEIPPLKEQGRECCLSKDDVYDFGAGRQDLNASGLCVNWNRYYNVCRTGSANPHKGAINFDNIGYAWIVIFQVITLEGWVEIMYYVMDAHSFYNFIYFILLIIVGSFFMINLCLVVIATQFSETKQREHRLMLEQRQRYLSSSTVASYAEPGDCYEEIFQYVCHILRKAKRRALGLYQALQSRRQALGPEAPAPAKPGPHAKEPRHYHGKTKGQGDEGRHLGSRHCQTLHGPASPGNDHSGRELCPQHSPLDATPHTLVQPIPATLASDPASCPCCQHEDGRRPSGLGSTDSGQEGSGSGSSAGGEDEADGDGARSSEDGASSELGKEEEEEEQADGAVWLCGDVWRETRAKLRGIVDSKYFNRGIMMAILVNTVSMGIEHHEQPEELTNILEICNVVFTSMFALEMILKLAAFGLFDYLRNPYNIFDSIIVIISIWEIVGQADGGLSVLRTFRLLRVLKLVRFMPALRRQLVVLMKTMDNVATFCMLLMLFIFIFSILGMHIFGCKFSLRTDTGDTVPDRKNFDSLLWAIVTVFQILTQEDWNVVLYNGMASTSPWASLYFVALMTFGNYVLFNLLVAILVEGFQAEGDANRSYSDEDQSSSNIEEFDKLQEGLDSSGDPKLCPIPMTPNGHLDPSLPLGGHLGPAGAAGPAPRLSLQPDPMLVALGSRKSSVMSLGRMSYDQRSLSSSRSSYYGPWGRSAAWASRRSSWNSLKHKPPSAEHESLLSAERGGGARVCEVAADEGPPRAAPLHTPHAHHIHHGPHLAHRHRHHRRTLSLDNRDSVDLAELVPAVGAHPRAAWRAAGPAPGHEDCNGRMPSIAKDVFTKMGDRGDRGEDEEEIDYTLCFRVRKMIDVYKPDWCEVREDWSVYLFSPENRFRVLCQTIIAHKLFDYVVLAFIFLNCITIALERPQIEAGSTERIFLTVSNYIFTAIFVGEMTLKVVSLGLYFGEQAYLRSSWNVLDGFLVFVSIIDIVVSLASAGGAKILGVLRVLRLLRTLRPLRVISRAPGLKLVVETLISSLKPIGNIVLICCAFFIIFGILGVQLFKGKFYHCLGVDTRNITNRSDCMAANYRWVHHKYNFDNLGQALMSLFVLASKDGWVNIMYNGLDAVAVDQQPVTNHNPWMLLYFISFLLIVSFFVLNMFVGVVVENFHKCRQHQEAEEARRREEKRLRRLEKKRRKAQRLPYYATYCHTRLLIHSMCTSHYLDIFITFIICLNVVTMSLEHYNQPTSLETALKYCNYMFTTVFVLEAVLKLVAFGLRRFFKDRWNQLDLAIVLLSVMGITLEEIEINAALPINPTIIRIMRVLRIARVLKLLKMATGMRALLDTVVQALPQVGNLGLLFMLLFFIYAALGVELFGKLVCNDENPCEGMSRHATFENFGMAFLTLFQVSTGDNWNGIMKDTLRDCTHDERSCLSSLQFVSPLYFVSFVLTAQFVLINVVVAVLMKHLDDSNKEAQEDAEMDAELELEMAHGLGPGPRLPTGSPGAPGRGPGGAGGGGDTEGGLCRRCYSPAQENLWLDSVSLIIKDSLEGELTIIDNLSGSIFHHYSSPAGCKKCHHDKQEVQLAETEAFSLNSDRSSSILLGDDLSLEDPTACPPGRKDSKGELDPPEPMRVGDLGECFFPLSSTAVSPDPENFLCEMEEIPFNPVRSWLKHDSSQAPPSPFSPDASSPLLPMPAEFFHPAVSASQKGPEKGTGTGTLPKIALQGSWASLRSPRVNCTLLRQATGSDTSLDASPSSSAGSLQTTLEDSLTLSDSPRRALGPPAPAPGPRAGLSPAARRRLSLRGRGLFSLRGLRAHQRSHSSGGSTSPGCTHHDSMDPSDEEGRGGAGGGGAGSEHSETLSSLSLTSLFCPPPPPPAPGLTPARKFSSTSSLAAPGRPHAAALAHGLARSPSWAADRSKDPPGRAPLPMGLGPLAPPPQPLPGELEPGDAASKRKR

| Compound | current change, negative = inhibition | IC50 |
| --- | --- | --- |
| CC(C)(C)Cc1nnc(NC(=O)COc2ccc(Cl)cc2Cl)o1 | inactive | – |
| O=C(COc1ccc(F)cc1Cl)Nc1nnc(-c2ccc(F)c(F)c2)o1 | – | 11 µM |
| CC(C)(C)CCN1C[C@@H]2C(CNC(=O)c3cc(Cl)cc(Cl)c3)[C@@H]2C1 (some centres undefined) | – | 0.275 µM |
| Cc1ccc(-c2nnc(NC(=O)COc3ccc(F)cc3Cl)o2)cc1C | inactive | – |
